Tests used:
[1] = tested on: IMR-32; test: Effective dose to protect IMR-32 cells from beta-Amyloid (BA) insult was determined using MTT reduction assay; type: functional; settings: Homo sapiens, read-out: ED50 (the source's name)
In short: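 IMR-32 human neuroblastoma cells in Minimum Essential Medium with Earle's salts and L-glutamine, 10% fetal bovine serum and 1% penicillin/streptomycin were run as in the PC12 protocol. Cells were co-exposed 24 h to βA(1-42) and test compound at five concentrations, final DMSO <1%. MTT was reduced for 1 h at 37 °C, then lysed overnight, with OD read at 570 nm. ED50 came from dose–response curves.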

[2] = tested on: PC-12; test: Effective dose to protect PC12 cells from beta-Amyloid (BA) insult was determined using MTT reduction assay; type: functional; settings: Rattus norvegicus, read-out: ED50 (the source's name)
In short: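 PC12 cells in high-glucose DMEM with 10% horse serum, 5% fetal calf serum and 1% penicillin/streptomycin were plated overnight. They were then co-incubated 24 h with βA(1-42) (DMSO stock) and test compound at five concentrations, final DMSO <1%. MTT was added for 1 h at 37 °C, then lysing buffer overnight at 37 °C, and OD read at 570 nm. Viability was referenced to DMSO-only and βA-only wells. ED50 came from dose–response curves; curcumin was the positive control.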

Row | SMILES | EC50 [1] [µM] | EC50 [2] [µM]
1 | CCCCCC/C=C/C(=O)CCc1ccc(O)c(OC)c1 | 12 | 8.6
2 | CCCCCCCCC/C=C/C(=O)CCc1ccc(O)c(OC)c1 | 3.3 | 1.8
3 | CCCCCCCC/C=C/C(=O)CCc1ccc(O)c(OC)c1 | 6.2 | 4.4
4 | CCCC/C=C/C(=O)CCc1ccc(O)c(OC)c1 | 37.4 | 29
5 | CCCCCCCCCCC/C=C/C(=O)CCc1ccc(O)c(OC)c1 | 0.5 | 0.2
6 | CCCCCCC/C=C/C(=O)CCc1ccc(O)c(OC)c1 | 8.8 | 5.9
7 | CCC/C=C/C(=O)CCc1ccc(O)c(OC)c1 | 61.2 | 45.9
8 | CCCCCCCCCC/C=C/C(=O)CCc1ccc(O)c(OC)c1 | 1.4 | 0.5
9 | COc1cc(/C=C/C(=O)CC(=O)/C=C/c2ccc(O)c(OC)c2)ccc1O [CURCUMIN] | 23.9 | 17.1
10 | CCCCC/C=C/C(=O)CCc1ccc(O)c(OC)c1 [SHOGAOL] | 24.2 | 16.3
11 | COc1cc(CCC(C)=O)ccc1O [ZINGERONE] | > 129 | > 129

Reference: ChEMBL document CHEMBL1147607, “Side-chain length is important for shogaols in protecting neuronal cells from beta-amyloid insult” (2004)
